From PubChem BioAssay
Neddylation inh = blocks human cullin neddylation | P61081+Q13564 | TR-FRET cullin neddylation, biochemical | calls only at 25 µM | 360,000 tested, 0.58% active; in the data active means inhibition above about 36%
Target sequence (P61081 whole entry, looked up): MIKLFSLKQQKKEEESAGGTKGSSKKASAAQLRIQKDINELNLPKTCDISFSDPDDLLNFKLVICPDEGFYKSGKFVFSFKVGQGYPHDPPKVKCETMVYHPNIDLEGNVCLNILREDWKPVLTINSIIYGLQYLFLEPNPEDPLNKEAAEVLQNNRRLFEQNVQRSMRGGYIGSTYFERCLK
Target sequence (Q13564 whole entry, looked up): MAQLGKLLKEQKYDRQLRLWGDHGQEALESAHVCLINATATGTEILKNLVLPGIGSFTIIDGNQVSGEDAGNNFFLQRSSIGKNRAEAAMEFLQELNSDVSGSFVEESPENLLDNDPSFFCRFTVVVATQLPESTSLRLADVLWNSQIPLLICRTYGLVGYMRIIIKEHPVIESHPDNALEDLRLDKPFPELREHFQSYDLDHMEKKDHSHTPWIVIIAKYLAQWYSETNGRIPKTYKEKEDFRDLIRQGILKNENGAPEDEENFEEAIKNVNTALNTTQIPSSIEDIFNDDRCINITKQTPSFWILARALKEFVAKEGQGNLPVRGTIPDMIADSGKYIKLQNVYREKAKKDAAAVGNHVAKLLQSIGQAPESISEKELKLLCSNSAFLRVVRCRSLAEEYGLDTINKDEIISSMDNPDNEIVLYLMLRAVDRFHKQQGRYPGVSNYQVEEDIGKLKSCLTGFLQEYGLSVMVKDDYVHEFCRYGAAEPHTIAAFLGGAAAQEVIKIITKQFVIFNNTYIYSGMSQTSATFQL
RAD52 inh = blocks human RAD52 DNA annealing. P43351. recombinant RAD52 DNA annealing, FRET fluorescence. inhibition, % at 18.7 µM. 360,000 tested, 0.46% active. AID 651710;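 active means every replicate showing at least 50% inhibition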
DNA FID counter = fluorescent intercalator displacement, NS3 helicase counter-screen; inhibition, % at 7.9 µM; DNA fluorescent intercalator displacement, fluorescence; 290,000 tested, 0.17% active; in the data active means inhibition above about 37%;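 further: 0% = vehicle and 100% = reference compound; higher means more ethidium bromide displaced from hairpin DNA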
RAD54 inh = blocks human RAD54 Holliday junction branch migration. FAM/BHQ fluorescence. Q92698. inhibition, % at 10.4 µM. 360,000 tested, 0.14% active;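 active means mean normalized replicate activity at least 40 and at least half of replicates scoring 40 or more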;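 further: 0% = median of neutral control wells and 100% = median of positive control wells; inhibitors cause a drop in the FAM fluorescence signal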
Apaf-1 inh = inhibitors of human Apaf-1 apoptosome | 330,000 tested, 0.71% active | O14727 | inhibition, % at 20 µM | reconstituted apoptosome caspase-3 activity, DEVD-Rh110 fluorescence | AID 489030; active means inhibition of at least 40% at 20 µM;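 further: plate controls were DMSO wells for no effect and DEVD-CHO caspase inhibitor wells for full effect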
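Material: biochemical Apaf-1 apoptosome reconstitution. Medium: Hepes buffer, pH 7.5. Also added: cytochrome c activation, bis-DEVD rhodamine 110 substrate. Timing: 30 min compound preincubation, 50 min activation, room temperature. Measured by: rhodamine 110 fluorescence at Ex 480/Em 540 nm.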
UBC13 inh = inhibitors of human UBC13 polyubiquitin chain formation | AID 485273 | inhibition, % at 20 µM | TR-FRET | 330,000 tested, 0.47% active; in the data active means inhibition above about 45%, passing the limit was not always enough
Neddyl inh conf = confirmation of human cullin neddylation inhibitors; 1,800 tested, 13% active; TR-FRET cullin neddylation biochemical assay; calls only at 25 µM; shares compounds with Neddylation inh; AID 652217; in the data active means inhibition above about 40%;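 further: neddylation substrate is the cullin 1 ring ligase complex with SKP2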
Starred values were filed as active, the others as inactive; i = inactive; . = not tested or not shown; + = active, no number. This is a sample that favours compounds with a hit; in the whole collection about 1.6% have one here.

SMILES | Neddylation inh | RAD52 inh | DNA FID counter | RAD54 inh | Apaf-1 inh | UBC13 inh | Neddyl inh conf
COc1ccc(CNCc2ccncc2)c(OC)c1 | i | -17.4 | 0.2 | -2.2 | 10.6 | -3.9 | .
COc1cccc(CN2CC3(CN(C(=O)Nc4c(C)noc4C)C3)c3c([nH]c4cc(OC)ccc34)[C@@H]2CO)c1 | . | -34.4 | . | . | . | . | .
CCOc1ccc(-c2cncc3nccn23)cc1 | . | -15.5 | . | -0.7 | . | . | .
Cc1nc(=S)c2ccccc2[nH]1 | i | . | -1.4 | 7.4 | 12.3 | 5.5 | .
CCOC(=O)c1ccccc1N=Cc1c(O)c2ccccc2oc1=O | + | -4.8 | -10.5 | -5.6 | -3.8 | 12.4 | i
COc1ccc(-c2cc(C(=O)N(C)CC(=O)Nc3ccccc3Br)c3ccccc3n2)cc1OC | + | 7.7 | . | -5.5 | 7.4 | 11.6 | +
COc1ccccc1CCn1cnc2c3cc(C)ccc3n(C)c2c1=O | + | . | -3.6 | 6.7 | 24.9 | 19.5 | .
CC(C)Cc1nc(N2CCCCC2)c(C#N)c2c1CCC2 | + | . | -5.3 | -1.0 | -8.3 | 12.6 | .
COc1ccc(Nc2nc3ccccc3nc2NS(=O)(=O)c2ccc(NC(C)=O)cc2)cc1 | i | -23.2 | -27.4 | . | 0.4 | -9.1 | .
CC(=O)N(C)c1cccc(-c2ccc3nnc(C)n3n2)c1 | + | -9.9 | -9.4 | 5.4 | 0.0 | 3.8 | .
O=C(NCc1ccccc1Cl)c1cnn2cccnc12 | + | . | -7.7 | 3.3 | -1.1 | 16.7 | i
COc1cc(C(=O)Nc2sc3c(c2C(=O)O)CCC3)cc(OC)c1OC | + | -13.1 | -7.8 | -10.2 | 7.1 | 2.0 | .
COc1cc2[nH]c(=S)n(C3CCCC3)c(=O)c2cc1OC | i | . | -6.4 | 4.5 | 7.6 | -11.1 | .
COc1ccc(/C=N/NC(=O)c2cccs2)c2ccccc12 | + | -15.5 | . | -2.5 | 7.5 | 16.1 | i
O=S1(=O)N=C(Oc2cccc3ccccc23)c2ccccc21 | + | -9.5 | 2.0 | -0.2 | -3.3 | 0.4 | i
COc1ccc(OC)c(/C=C/C(=O)OCC(=O)NCc2cccs2)c1 | + | -4.7 | . | 4.5 | 16.5 | 0.2 | .
C[C@@H]1CCCCO[C@H](CN(C)S(C)(=O)=O)[C@H](C)CN([C@@H](C)CO)C(=O)c2cc(NC(=O)Nc3ccc(F)cc3)ccc2O1 | . | . | . | -8.6 | . | . | .
Cc1ccc(S(=O)(=O)Nc2ccc(-c3cn4ccc(C)cc4n3)cc2)cc1 | + | -5.7 | -8.4 | -2.1 | 13.9 | 10.8 | i
COc1ccc(S(=O)(=O)N(C)C[C@@H]2OCCCC[C@H](C)Oc3ccc(NC(=O)NC(C)C)cc3C(=O)N([C@@H](C)CO)C[C@H]2C)cc1 | . | 17.8 | . | -2.2 | . | . | .
Cc1c(C(=O)NC(C)CCc2ccccc2)cccc1[N+](=O)[O-] (stereo not drawn) | i | . | -0.8 | 5.3 | 1.3 | -7.9 | .
CNC(=O)C[C@@H]1CC[C@H]2[C@@H](COc3ccc(NC(=O)Nc4ccccc4)cc3C(=O)N2C)O1 | . | -10.0 | . | -3.9 | . | . | .
COCCOC(=O)c1cc(C(=O)c2cc(F)ccc2O)coc1=N | + | . | -2.6 | 0.1 | 13.0 | -6.3 | i
Cc1ccc(C)c(N2CCN(C(=S)Nc3ccc4nc(N5CCOCC5)cc(C)c4c3)CC2)c1 | i | . | 3.6 | 1.2 | 18.1 | -10.0 | .
COc1cccc(S(=O)(=O)N[C@H]2CC[C@@H](CCNC(=O)Cc3ccncc3)O[C@H]2CO)c1 | . | -23.6 | . | -7.2 | . | . | .
NC(=S)NNc1cccc2cccnc12 | i | 29.0 | 9.2 | 5.3 | 76.3* | -19.8 | .
SMILES | Neddylation inh | RAD52 inh | DNA FID counter | RAD54 inh | Apaf-1 inh | UBC13 inh | Neddyl inh conf
O=C(N/N=C/c1cn(Cc2ccccc2)c2ccccc12)c1ccncc1 | i | 0.4 | -18.2 | -2.8 | 23.1 | -13.1 | .
C[C@@H]1CN([C@H](C)CO)S(=O)(=O)c2ccc(C#CC(C)(C)O)cc2O[C@H]1CN(C)Cc1ccncc1 | . | -11.1 | . | 1.1 | . | . | .
COc1ccc(/C=N/NC(=O)c2cc3c(OC)ccc(OC)c3[nH]2)cc1O | + | -0.7 | -22.7 | . | 12.5 | -13.4 | .
CC(C)(C)NC(=O)CN(C(=O)c1snc(C(=O)NC2CCCCC2)c1N)c1ccccc1F | + | -8.8 | -40.8 | -3.3 | 25.6 | 5.5 | i
Cc1nc(/N=C(\N)NC(=O)c2ccccc2)nc2ccccc12 | i | -30.5 | -3.1 | 12.4 | -3.2 | 3.3 | .
Cc1ccc(S(=O)(=O)NCC[C@@H]2CC[C@H](NC(=O)Nc3cccc(F)c3)[C@@H](CO)O2)cc1 | . | -4.8 | . | 6.7 | . | . | .
COc1ccc2oc(C(=O)OC(C)C(=O)NCc3ccccc3)c(C)c2c1 (stereo not drawn) | + | -13.6 | . | . | 14.7 | 5.0 | i
Cc1ccc(C(=O)OCCc2sc[n+](Cc3ccccc3)c2C)cc1 | i | -5.1 | 8.0 | . | -0.6 | 2.5 | .
COc1ccc(-c2cc3ccccc3n2CC(O)CN2CCC(C)CC2)cc1 (stereo not drawn) | i | 1.5 | 35.3 | -0.5 | 33.9 | 8.1 | .
O=C(OCC(=O)N1CCC(c2ccccc2)=N1)c1ccc([N+](=O)[O-])s1 | i | -10.3 | . | 2.6 | 51.6* | -11.7 | .
Cc1cc(NS(=O)(=O)c2ccc(NS(=O)(=O)c3ccc(Br)cc3)cc2)no1 | + | -15.1 | -21.1 | -0.9 | 9.1 | -2.5 | +
O=c1[nH]c(/C(Cl)=C/c2cccc(F)c2)nc2cc(C(F)(F)F)ccc12 | + | -3.3 | 1.3 | . | 9.9 | -1.9 | i
CSCCC(NS(=O)(=O)c1ccccc1F)C(=O)NNC(=O)c1csc(N2CCOCC2)n1 (stereo not drawn) | i | -8.2 | . | -1.5 | 0.0 | -5.5 | .
O=C(N/N=C/c1ccc2cccnc2c1)c1nc2ccccc2c(=O)[nH]1 | + | -15.1 | -7.3 | 7.8 | -5.1 | -3.9 | i
Cc1cc(-n2ccnc2)n2c(nc3ccccc32)c1C#N | + | -54.7 | 2.6 | -10.9 | 4.7 | 0.2 | i
COc1ccc(-c2sc3ccccc3c2-c2ccc(O)cc2)cc1 | i | -10.3 | . | 15.7 | 26.1 | 28.1 | .
CCNC(=O)C[C@H]1C=C[C@@H](NC(=O)C2CCOCC2)[C@H](CO)O1 | . | 2.3 | . | -3.9 | . | . | .
CCC(CO)Oc1cc(NCc2ccc(C(=O)O)cc2)c2ncn(C(C)C)c2c1 (stereo not drawn) | i | -18.9 | . | -8.8 | 3.5 | 10.5 | .
CC(=O)Nc1ccc(-c2ccc3nnc(C)n3n2)cc1 | i | -11.4 | 3.2 | -0.1 | -9.0 | -11.7 | .
